Assay results as given in ChEMBL document CHEMBL2331117 (J Med Chem, 2013).
Calls of active or inactive are those of the source. No cut-off for these calls is given here.

Columns and labels:
[1] = Drug uptake in tumor of athymic mouse xenografted with human MCF7 cells at 100 mg/kg, po after 4 hrs; format: ADME, organism-based, Neoplasm; parameters: dose 100 mg/kg, route oral; conditions: read-out: Drug uptake
Mus musculus [2] = assay: In vivo inhibition of mTORC1-mediated phosphorylation of p70S6K at […] in human MCF7 cells xenografted into athymic nude mouse at 100 mg/kg, po after 32 hrs by Western blotting analysis relative to control; format: functional; conditions: MCF7, 32 h
Summary of the method: (§1)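 MCF-7 cells (DMEM, 10% FBS) were implanted subcutaneously at 5 × 10^6 cells in 50% cold HBSS/50% growth-factor-reduced matrigel into the hindflank of 5−8 week old female nude mice. At tumor size 40−150 mg, mice received a single oral dose of 100 mg/kg. Tumor lysates were pooled per group. Phospho-AKT (S473, T308), p70S6K (T389), S6 (S240/244) and 4E-BP1 (T37/46) were measured by Western blot normalized to α-tubulin.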

Mus musculus [3] = assay: In vivo inhibition of mTORC2-mediated phosphorylation of AKT at […] in human MCF7 cells xenografted into athymic nude mouse at 100 mg/kg, po after 32 hrs by Western blotting analysis relative to control; format: functional; conditions: MCF7, 32 h; summary of the method: as §1
[4] = Drug uptake in tumor of athymic mouse xenografted with human PC3 cells at 100 mg/kg, po after 16hrs; format: ADME, organism-based, Neoplasm, PC-3; parameters: dose 100 mg/kg, route oral; conditions: read-out: Drug uptake
Summary of the method: (§2)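 PC-3 cells (3 × 10⁶, passages 10–14, in ice-cold HBSS) were implanted sc in 5–8 week old male nude mice. Tumors of 200–500 mg received a single oral 100 mg/kg dose. Plasma and tumor were collected at 1, 4, 8, 16, 24 and 32 h and homogenized in buffer. Lysates were pooled per group (n = 5), and phospho-proteins were measured by Western blot normalized to α-tubulin.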

[5] = Drug uptake in tumor of athymic mouse xenografted with human PC3 cells at 100 mg/kg, po after 1 hr; format: ADME, organism-based, Neoplasm, PC-3; parameters: dose 100 mg/kg, route oral; conditions: read-out: Drug uptake; summary of the method: as §2
[6] = Plasma concentration in athymic mouse plasma xenografted with human PC3 cells at 100 mg/kg, po after 8 hrs; format: ADME, organism-based, PC-3; parameters: dose 100 mg/kg, route oral
Mus musculus [7] = assay: In vivo inhibition of mTORC1-mediated phosphorylation of 4EBP1 at ([…]) in human PC3 cells xenografted into athymic nude mouse at 100 mg/kg, po after 32 hrs by Western blotting analysis relative to control; format: functional; conditions: PC-3, 32 h
Summary of the method: (§3)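 PC-3 cells grown in DMEM with 20% FBS were implanted subcutaneously at 3 × 10^6 cells in ice-cold HBSS into the hindflank of 5−8 week old male nude mice. At tumor size 200−500 mg, mice received a single oral dose of 100 mg/kg. Plasma and tumors were collected at 1, 4, 8, 16, 24 and 32 h. Tumor lysates from each group (n = 5) were pooled. Phospho-proteins were quantified by Western blot and normalized to α-tubulin.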

[8] = molecular target: Tyrosine-protein kinase JAK2 (Homo sapiens, UniProt O60674); assay: Inhibition of JAK2 (unknown origin)
Focal adhesion kinase 1 = Focal adhesion kinase 1 (Homo sapiens, UniProt Q05397); assay: Inhibition of FAK (unknown origin)
Chain of Focal adhesion kinase 1 (Q05397 whole entry): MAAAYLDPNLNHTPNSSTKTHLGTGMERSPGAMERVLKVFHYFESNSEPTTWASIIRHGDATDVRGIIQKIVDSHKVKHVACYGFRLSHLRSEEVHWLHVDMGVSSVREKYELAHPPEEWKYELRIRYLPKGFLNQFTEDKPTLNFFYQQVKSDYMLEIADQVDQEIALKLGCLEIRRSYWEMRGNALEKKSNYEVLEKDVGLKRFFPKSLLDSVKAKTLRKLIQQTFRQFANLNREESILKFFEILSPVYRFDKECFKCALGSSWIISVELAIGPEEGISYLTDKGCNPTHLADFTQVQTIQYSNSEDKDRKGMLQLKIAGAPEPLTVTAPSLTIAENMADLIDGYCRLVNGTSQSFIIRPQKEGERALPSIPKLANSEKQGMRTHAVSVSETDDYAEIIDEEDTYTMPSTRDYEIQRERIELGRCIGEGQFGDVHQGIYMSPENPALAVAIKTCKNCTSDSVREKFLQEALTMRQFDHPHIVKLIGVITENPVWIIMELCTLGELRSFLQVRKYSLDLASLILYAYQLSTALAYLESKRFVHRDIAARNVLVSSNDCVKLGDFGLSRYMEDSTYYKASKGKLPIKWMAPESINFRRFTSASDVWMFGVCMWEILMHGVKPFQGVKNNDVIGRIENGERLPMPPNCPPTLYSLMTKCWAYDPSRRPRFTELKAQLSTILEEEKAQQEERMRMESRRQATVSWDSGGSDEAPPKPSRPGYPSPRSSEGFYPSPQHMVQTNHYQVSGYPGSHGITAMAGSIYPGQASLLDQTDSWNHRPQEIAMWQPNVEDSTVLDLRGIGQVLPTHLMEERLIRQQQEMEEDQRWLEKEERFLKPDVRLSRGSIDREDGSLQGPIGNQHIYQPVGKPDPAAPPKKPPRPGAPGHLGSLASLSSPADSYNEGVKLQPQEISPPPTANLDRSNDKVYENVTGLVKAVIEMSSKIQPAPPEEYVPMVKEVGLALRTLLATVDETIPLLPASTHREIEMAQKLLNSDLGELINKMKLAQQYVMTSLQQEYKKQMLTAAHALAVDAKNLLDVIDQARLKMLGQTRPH
Summary of the method: (§4)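 Part of a 141-protein-kinase selectivity panel run either in house or by an outside contract lab. IC50 is reported as the average of at least two determinations.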

[9] = molecular target: Receptor tyrosine-protein kinase erbB-2 (Homo sapiens, UniProt P04626); assay: Inhibition of ERBB2 (unknown origin); summary of the method: as §4
Chain of Receptor tyrosine-protein kinase erbB-2 (P04626 whole entry): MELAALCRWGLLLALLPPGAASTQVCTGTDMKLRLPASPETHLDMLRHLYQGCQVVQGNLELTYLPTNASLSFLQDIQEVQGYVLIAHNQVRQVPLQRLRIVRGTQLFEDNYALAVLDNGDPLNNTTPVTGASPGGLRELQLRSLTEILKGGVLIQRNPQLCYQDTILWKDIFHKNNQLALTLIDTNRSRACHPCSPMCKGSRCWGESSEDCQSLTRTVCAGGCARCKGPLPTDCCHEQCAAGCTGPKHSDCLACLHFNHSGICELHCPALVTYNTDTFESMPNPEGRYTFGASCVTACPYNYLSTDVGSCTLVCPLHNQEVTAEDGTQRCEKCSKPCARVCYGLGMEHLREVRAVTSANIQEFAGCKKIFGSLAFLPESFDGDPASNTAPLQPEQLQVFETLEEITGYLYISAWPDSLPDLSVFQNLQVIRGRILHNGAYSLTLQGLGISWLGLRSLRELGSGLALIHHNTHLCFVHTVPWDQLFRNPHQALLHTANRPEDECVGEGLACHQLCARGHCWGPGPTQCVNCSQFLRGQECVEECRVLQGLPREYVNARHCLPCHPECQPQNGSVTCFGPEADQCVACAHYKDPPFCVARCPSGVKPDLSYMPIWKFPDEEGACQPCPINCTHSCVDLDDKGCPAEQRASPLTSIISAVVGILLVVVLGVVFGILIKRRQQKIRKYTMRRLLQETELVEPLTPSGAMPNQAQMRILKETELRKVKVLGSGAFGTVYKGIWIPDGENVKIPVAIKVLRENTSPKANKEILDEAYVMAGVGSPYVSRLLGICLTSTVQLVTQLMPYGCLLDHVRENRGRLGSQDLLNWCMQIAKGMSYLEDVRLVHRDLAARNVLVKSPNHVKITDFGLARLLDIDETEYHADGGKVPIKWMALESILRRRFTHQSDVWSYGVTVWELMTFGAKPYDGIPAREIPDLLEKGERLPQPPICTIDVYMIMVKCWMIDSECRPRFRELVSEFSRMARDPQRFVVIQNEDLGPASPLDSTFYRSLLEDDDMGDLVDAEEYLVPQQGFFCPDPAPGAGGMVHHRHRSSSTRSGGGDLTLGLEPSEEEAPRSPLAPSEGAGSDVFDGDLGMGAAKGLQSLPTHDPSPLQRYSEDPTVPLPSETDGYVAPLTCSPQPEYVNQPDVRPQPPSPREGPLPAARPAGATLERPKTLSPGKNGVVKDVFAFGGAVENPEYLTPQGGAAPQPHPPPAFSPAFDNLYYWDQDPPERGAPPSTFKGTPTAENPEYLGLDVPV

[10] = molecular target: Serine/threonine-protein kinase mTOR (Homo sapiens) (UniProt P42345); assay: Competitive inhibition of mTOR (unknown origin) in presence of ATP
[11] = molecular target: Serine/threonine-protein kinase mTOR (Rattus norvegicus) (UniProt P42346); assay: Reversible inhibition of mTOR (unknown origin) assessed as enzyme recovery measured after dilution in presence of ATP relative to untreated control; conditions: Homo sapiens
[12] = Half life in athymic nude mouse at 10 mg/kg, iv; format: ADME, organism-based; parameters: dose 10 mg/kg, route intravenous; conditions: in vivo
Summary of the method: (§5)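 Single-dose PK: female athymic nude mice (10 mg/kg), female CD rats and male beagle dogs (3 mg/kg), male cynomolgus monkeys (3 mg/kg), given iv and by oral gavage. Solution in EPW (5% ethanol/45% PEG400/water), with 1:2 HCl (m/m) for mouse, rat and dog and 1:1.5 HCl (m/m) for monkey. Plasma levels followed over 24 h.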

[13] = AUC (0 to infinity) in CD rat at 3 mg/kg, po; format: ADME, organism-based; parameters: time infinity, dose 3 mg/kg, route oral; conditions: plasma; summary of the method: as §5
[14] = AUC (0 to infinity) in athymic nude mouse at 10 mg/kg, po; format: ADME, organism-based; parameters: dose 10 mg/kg, route oral, time infinity; conditions: plasma; summary of the method: as §5
[15] = AUC (0 to infinity) in CD rat at 3 mg/kg, iv; format: ADME, organism-based; parameters: time infinity, dose 3 mg/kg, route intravenous; conditions: plasma; summary of the method: as §5
[16] = Drug uptake in tumor of athymic mouse xenografted with human MCF7 cells at 100 mg/kg, po after 24 hrs; format: ADME, organism-based, Neoplasm; parameters: dose 100 mg/kg, route oral; conditions: in vivo, BLD = below limit of detection
Mus musculus [17] = assay: Toxicity in athymic nude mouse assessed as body weight gain at 50 mg/kg, po relative to control; format: organism-based; parameters: dose 50 mg/kg, route oral; conditions: in vivo
[18] = Drug uptake in tumor of athymic mouse xenografted with human MCF7 cells at 100 mg/kg, po after 16hrs; format: ADME, organism-based, Neoplasm; parameters: dose 100 mg/kg, route oral; conditions: read-out: Drug uptake
[19] = Metabolic stability in rat liver microsomes after 30 mins; format: ADME, Microsome; conditions: read-out: Stability
[20] = Plasma protein binding in dog at 5 uM; format: ADME, cell-free, Canis lupus familiaris; conditions: read-out: PPB (converted)
[21] = Plasma protein binding in monkey at 5 uM; format: ADME, cell-free, Macaca mulatta; conditions: rhesus monkey, read-out: PPB (converted)
Cytochrome P450 2C9 = Cytochrome P450 2C9 (Homo sapiens, UniProt P11712); assay: Inhibition of CYP2C9 (unknown origin); format: ADME
Chain of Cytochrome P450 2C9 (P11712 whole entry): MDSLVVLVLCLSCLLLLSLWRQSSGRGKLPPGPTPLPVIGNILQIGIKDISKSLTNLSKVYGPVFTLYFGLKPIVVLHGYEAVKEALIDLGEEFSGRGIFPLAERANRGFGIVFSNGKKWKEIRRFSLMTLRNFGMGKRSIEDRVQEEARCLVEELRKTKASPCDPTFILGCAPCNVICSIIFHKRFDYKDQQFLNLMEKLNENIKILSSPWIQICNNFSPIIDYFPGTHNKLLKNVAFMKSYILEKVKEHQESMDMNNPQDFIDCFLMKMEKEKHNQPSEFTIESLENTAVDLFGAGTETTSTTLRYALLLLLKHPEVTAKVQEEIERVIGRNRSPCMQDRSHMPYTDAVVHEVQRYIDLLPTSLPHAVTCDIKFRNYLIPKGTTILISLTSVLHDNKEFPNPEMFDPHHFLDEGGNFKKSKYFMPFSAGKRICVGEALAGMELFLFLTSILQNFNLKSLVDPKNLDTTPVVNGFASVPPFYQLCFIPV

[22] = Apparent permeability across MDCK cells; format: ADME, cell-based, Canis lupus familiaris; conditions: dog
[23] = Metabolic stability in mouse liver microsomes after 30 mins; format: ADME, Microsome; conditions: read-out: Stability
[24] = molecular target: Proto-oncogene tyrosine-protein kinase Src (Homo sapiens, UniProt P12931); assay: Inhibition of SRC (unknown origin)
Chain of Proto-oncogene tyrosine-protein kinase Src (P12931 2-536 limits assumed): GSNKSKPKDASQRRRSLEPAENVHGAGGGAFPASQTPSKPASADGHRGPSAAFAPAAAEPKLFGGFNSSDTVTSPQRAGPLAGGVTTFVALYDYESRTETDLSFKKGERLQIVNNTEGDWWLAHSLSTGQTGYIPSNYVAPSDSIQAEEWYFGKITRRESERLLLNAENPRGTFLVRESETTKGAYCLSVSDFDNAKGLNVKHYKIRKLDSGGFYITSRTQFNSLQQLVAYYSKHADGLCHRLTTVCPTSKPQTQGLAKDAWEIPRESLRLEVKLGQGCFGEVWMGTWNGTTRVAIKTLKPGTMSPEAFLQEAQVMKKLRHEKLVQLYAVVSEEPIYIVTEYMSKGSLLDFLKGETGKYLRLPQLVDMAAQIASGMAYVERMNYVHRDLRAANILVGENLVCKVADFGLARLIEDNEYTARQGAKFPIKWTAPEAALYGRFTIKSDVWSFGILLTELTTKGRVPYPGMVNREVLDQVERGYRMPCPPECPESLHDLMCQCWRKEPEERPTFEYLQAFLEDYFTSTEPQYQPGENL

[25] = molecular target: Ribosomal protein S6 kinase beta-1 (Homo sapiens, UniProt P23443); assay: Inhibition of p70S6K (unknown origin)
Chain of Ribosomal protein S6 kinase beta-1 (P23443 whole entry): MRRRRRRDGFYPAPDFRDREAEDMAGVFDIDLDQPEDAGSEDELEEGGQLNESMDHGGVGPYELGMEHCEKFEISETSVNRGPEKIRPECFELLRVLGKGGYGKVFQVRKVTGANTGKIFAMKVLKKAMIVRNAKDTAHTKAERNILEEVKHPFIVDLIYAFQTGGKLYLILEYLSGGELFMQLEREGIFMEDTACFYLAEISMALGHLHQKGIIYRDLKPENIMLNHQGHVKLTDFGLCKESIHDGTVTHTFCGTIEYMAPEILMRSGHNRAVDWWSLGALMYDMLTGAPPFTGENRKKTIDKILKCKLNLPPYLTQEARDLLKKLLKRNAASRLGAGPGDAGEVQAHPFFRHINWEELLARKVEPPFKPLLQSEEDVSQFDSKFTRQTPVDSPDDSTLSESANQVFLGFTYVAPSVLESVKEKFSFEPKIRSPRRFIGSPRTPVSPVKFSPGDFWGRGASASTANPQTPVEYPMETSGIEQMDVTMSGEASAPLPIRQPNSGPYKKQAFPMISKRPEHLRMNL

Mus musculus [26] = assay: In vivo inhibition of mTORC1-mediated phosphorylation of p70S6K at […] in human PC3 cells xenografted into athymic nude mouse at 100 mg/kg, po after 32 hrs by Western blotting analysis relative to control; format: functional; conditions: PC-3, 32 h; summary of the method: as §3
Mus musculus [27] = assay: In vivo inhibition of mTORC1-mediated phosphorylation of p70S6K at […] in human PC3 cells xenografted into athymic nude mouse at 100 mg/kg, po after 1 hr by Western blotting analysis relative to control; format: functional; conditions: PC-3, 1 h; summary of the method: as §3
Mus musculus [28] = assay: Inhibition of mTORC2-mediated phosphorylation of AKT at serine 473 in human PC3 cells xenografted into athymic nude mouse at 100 mg/kg, po after 1 hr by Western blotting analysis relative to control; format: functional; conditions: PC-3, 1 h
Summary of the method: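 PC-3 cells (3 × 10^6, in ice-cold HBSS) were implanted subcutaneously in the hindflank of 5–8 week old male nude mice. At 200–500 mg tumour size, mice received a single oral dose. Tumours were collected at set times after dosing, homogenised and pooled per group (n=5). pAKT S473 was measured by Western blot and normalised to α-tubulin.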

[29] = molecular target: Voltage-gated inwardly rectifying potassium channel KCNH2 (Homo sapiens, UniProt Q12809); assay: Activity at human ERG by patch clamp technique
Chain of Voltage-gated inwardly rectifying potassium channel KCNH2 (Q12809 whole entry): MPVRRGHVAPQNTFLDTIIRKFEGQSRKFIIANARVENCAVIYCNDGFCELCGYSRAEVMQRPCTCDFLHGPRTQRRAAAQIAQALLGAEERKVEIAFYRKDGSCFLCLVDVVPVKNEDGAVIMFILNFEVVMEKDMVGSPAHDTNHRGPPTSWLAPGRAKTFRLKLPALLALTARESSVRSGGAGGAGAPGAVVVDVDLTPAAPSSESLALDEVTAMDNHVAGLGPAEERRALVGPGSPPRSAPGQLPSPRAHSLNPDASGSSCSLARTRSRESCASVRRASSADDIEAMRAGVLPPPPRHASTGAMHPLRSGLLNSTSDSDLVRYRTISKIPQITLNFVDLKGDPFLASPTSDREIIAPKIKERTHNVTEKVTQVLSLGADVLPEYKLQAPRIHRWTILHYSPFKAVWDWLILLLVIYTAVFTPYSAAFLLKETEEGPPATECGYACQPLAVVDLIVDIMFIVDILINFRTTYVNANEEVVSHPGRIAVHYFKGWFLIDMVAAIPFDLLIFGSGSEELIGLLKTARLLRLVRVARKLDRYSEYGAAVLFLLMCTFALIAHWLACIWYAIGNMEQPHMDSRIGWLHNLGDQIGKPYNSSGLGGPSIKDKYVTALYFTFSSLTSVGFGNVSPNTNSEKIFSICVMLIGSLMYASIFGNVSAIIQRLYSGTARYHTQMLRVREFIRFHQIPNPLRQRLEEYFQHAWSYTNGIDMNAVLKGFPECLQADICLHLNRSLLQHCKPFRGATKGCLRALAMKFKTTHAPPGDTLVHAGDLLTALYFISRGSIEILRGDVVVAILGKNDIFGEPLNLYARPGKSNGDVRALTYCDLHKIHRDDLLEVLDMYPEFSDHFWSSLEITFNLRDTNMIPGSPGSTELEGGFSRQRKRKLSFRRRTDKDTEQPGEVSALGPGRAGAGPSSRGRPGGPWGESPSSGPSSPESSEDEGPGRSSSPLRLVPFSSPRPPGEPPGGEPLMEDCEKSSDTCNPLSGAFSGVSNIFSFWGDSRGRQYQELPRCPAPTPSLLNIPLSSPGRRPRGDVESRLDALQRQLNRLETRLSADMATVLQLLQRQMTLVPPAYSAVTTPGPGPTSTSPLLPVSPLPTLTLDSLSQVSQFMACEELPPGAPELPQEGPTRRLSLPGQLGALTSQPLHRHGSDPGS
Summary of the method: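 hERG current measured by manual patch clamp.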

concentration at 4 h [1]: 35.9 µM | concentration at 16 h [4]: 7.34 µM | concentration at 1 h [5]: 28.8 µM | concentration at 8 h [6]: 26.7 µM | IC50 [8]: > 3.5 µM | IC50 (Focal adhesion kinase 1): > 3.5 µM | IC50 [9]: > 3.5 µM | inhibition [10]: Active | inhibition [11]: inactive | half-life [12]: 1.35 h | AUC(0-inf) [13]: 0.952 µM·h | AUC(0-inf) [14]: 2.51 µM·h | AUC(0-inf) [15]: 3.72 µM·h | Drug uptake [16]: BLD | concentration at 16 h [18]: 2.74 µM | remaining at 0.5 h [19]: 78% | fraction unbound at 5 µM [20]: 0.11 | fraction unbound at 5 µM [21]: 0.1 | INH (Cytochrome P450 2C9): 10.6 µM | Papp [22]: 15.1 ×10⁻⁶ cm/s | remaining at 0.5 h [23]: 78% | IC50 [24]: > 3.5 µM | IC50 [25]: > 3.5 µM
SMILES: Cc1c(C(=O)N2CCOc3ccc(-c4ccc(N)nc4)cc3C2)ccc(S(C)(=O)=O)c1F
inhibition in vivo at 100 mg/kg (Mus musculus [2]): 2% | inhibition in vivo at 100 mg/kg (Mus musculus [3]): 10% | inhibition in vivo at 100 mg/kg (Mus musculus [7]): 33% | Activity (Mus musculus [17]): 2.2% | inhibition in vivo at 100 mg/kg (Mus musculus [26]): -12% | inhibition in vivo at 100 mg/kg (Mus musculus [27]): 87% | inhibition in vivo at 100 mg/kg (Mus musculus [28]): 88% | Activity [29]: 15.9 µM
